From article PMC7032146 (Asian Journal of Pharmaceutical Sciences, 2018)

Key:
[1] = system: L929 cells; experiment: Cellular uptake of NR-loaded micelles; assay type: cell-based
In short: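 L929 cells (CD44-negative) grown 24 h in DMEM with 10% FBS, then medium replaced with free fluorescent marker NR or micelles loaded with NR at 0.2% drug loading. Incubated at 37 °C for 1, 4 and 8 h, washed thrice with PBS, and viewed by fluorescent inverted microscope. For flow cytometry at 1 and 4 h, cells were PBS-washed, trypsinised, resuspended in PBS, and read at 560/620 nm.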

[2] = system: B16F10 cells; experiment: Cellular uptake of NR-loaded micelles; assay type: cell-based; details: B16F10, flow cytometry, 1 h and 4 h

CCN(CC)c1ccc2nc3c4ccccc4c(=O)cc-3oc2c1 [free NR, nile red]
Fluorescence intensity of NR (cellular uptake) ([1]; L929 (CD44-negative), fluorescent inverted microscope): highest
Fluorescence intensity of NR (cellular uptake) ([1]; L929, flow cytometry, 1 h and 4 h): highest
Intracellular NR concentrations, order [2]: HA-SS-ATRA21/NR micelles > HA-ATRA20/NR micelles > free NR > HA-SS-ATRA21/NR micelles treated with free-HA
